The source of these data is paper PMC10416317 (Journal of medicinal chemistry, 2023).

The test system of one test is acute kidney injury. As to the kind of experiment: Ischemia/reperfusion-induced AKI model in mice. The format is in vivo. The settings on record: mouse I/R AKI.
Test [1] has as its target AKR1B1 (Mus musculus, UniProt P45376). As to the kind of experiment: Methylglyoxylate-metabolizing. The format is in vivo. The settings on record: i.p. 120 mg/kg, 18h.
The target in test [2] is T1, SCoR2 (Mus musculus, UniProt Q9JII6).
T1 sequence (Q9JII6 1-325): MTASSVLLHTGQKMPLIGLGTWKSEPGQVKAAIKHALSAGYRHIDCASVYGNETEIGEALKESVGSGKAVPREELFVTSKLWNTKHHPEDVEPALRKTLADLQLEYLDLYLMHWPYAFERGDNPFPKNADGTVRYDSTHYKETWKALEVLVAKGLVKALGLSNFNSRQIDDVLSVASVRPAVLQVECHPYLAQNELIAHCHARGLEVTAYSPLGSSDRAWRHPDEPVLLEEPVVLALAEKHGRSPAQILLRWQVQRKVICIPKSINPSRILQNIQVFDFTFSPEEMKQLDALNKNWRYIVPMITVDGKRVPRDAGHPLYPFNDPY
The format is in vivo. The settings on record: i.p. 120 mg/kg, 18h. The method in brief: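 Mice received test compound 120 mg/kg i.p. (vehicle DMSO); liver, lung, heart, brain and spleen were harvested 18 h later. Tissues were homogenized in 50 mM phosphate pH 7.0, 150 mM NaCl, 100 μM EDTA/DTPA, clarified at 20,000xg, 4°C, and protein measured by BCA. Lysate started reactions with 200 μM SNO-CoA and 100 μM NADPH in phosphate/EDTA/DTPA buffer; 2 min; triplicate; n≥3.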

Test [3] has as its target AKR1B1 (Homo sapiens, UniProt P15121). Nature of the test: Inhibition of methylglyoxylate-metabolizing activity of purified AKR1B1. The format is biochemical. The settings on record: ratio of IC50 values.
The target in test [4] is T1, SCoR2. As to the kind of experiment: SNO-CoA-metabolizing activity in kidneys of treated mice. The format is in vivo. Summed up: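 Mice got test compound i.p. with DMSO vehicle or were fed compound-containing diet; SCoR2-knockout mice served as comparators. Kidneys were taken 18 h after a single 20–120 mg/kg dose, or 24 h after I/R surgery done 18 h post-dose. Tissue was homogenized in 50 mM phosphate pH 7.0, 150 mM NaCl, 100 μM EDTA/DTPA, then clarified (20,000xg, 4°C) and BCA-normalized. Lysate started reactions with 200 μM SNO-CoA and 100 μM NADPH; 2 min, triplicate.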

The target of test [5] is T2, SCoR2 (Homo sapiens, UniProt P14550).
T2 sequence (P14550 1-325): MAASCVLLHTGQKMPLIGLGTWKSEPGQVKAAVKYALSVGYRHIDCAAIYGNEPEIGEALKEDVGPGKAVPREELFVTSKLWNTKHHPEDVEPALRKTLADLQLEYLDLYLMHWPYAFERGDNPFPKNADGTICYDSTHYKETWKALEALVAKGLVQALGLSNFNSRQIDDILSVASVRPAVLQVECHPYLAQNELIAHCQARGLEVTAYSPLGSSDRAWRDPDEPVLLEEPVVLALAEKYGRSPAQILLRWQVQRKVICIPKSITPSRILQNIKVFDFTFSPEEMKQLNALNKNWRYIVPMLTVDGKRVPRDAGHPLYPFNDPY
Nature of the test: Differential scanning fluorimetry. The format is binding. The settings on record: 5 μM SCoR2, 250 μM compound; SCoR2 alone 48.3 (buffer), 48.0 (1% DMSO). (In general: DSF heats the sample and reads unfolding from a dye or from intrinsic fluorescence.)

In another test the target is T3, SCoR2 (AKR1A1) (Homo sapiens, UniProt P14550).
T3 sequence (P14550 1-325): T2 sequence (P14550 1-325)
Nature of the test: Inhibition of DL-glyceraldehyde-metabolizing activity of purified SCoR2. The format is biochemical. The settings on record: DL-glyceraldehyde as substrate, in vitro. The method in brief: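 Initial screen with recombinant human SCoR2 (C-terminal His tag, expressed in E. coli, Ni-NTA purified). The 1 ml cuvette held 20 nM SCoR2, 3 mM DL-glyceraldehyde and varying inhibitor in 50 mM phosphate pH 7.0. NADPH (100 μM) started the reaction, which ran 2 min. NADPH consumption slope was read spectrophotometrically and IC50 was obtained by curve fitting.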

[6] abbreviates: diet with 125 mg/kg diet for 3 weeks or 12 weeks.
[7] abbreviates: 20 mg/kg i.p. 18 h before surgery, 24 h post-surgery.

For `O=C1NC(=O)C2(N1)c1ccccc1-c1ccc(C3CC3)cc12` (centres unmarked) [5-1], the “Protection against AKI” value in the test on acute kidney injury (120 mg/kg i.p. 18 h before surgery) is on record as “protected against AKI”. Further, on AKR1B1 [1], the “Activity of kidney AKR1B1” value is recorded as “did not inhibit”. Further, on SCoR2 [2], the “Activity of SCoR2 in brain” value is listed as “not in brain”, the “Activity of SCoR2 in heart” value is listed as “inhibited”, the “Activity of SCoR2 in liver” value is “inhibited” and the “Activity of SCoR2 in lung” value is “inhibited”. The “Activity of SCoR2 in spleen” value on SCoR2 [2] is “inhibited”.

Take `O=C1NC(=O)C2(N1)c1cc(F)ccc1-c1ccc(F)cc12` [Imirestat, imirestat]: the “Times more potent at AKR1B1 (vs SCoR2)” value on AKR1B1 [3] stood at 1.2. Moreover, the “SNO-CoA-metabolic activity in kidneys following AKI” value on SCoR2 [4] (20 mg/kg i.p. 18 h before AKI surgery, 24 h post-surgery) was “strongly inhibited”. Moreover, on SCoR2 [4] (setting [6]), the “SCoR2 activity in the kidney on drug diet” value is recorded as “potently inhibited”. The “Protection against AKI” value with acute kidney injury (20 mg/kg i.p. 18 h before surgery) is “does not protect against AKI”. Also, in the test on acute kidney injury (setting [7]), the “Blood urea nitrogen (BUN) vs DMSO-treated mice” value was “the same” and the “Serum creatinine vs DMSO-treated mice” value is on record as “the same”. Further, the “Protection against AKI” value in the test on acute kidney injury (setting [6]) is “did not show protection against AKI”.

As to `NC(=O)C1=CN([C@@H]2O[C@H](COP(=O)(O)OP(=O)(O)OC[C@H]3O[C@@H](n4cnc5c(N)ncnc54)[C@H](OP(=O)(O)O)[C@@H]3O)[C@@H](O)[C@H]2O)C=CC1` [NADPH], the “Melting temperature (Tm) of SCoR2, compound alone” value on SCoR2 [5] was determined as 51.4 °C.

For the compound `O=C1NC(=O)C2(N1)c1ccccc1-c1ccccc12` [compound 2], at SCoR2 (AKR1A1), the “Inhibition of SCoR2 / potency at SCoR2 (in words)” value was “less potent”.

In the case of `CC(/C=C1\SC(=S)N(CC(=O)O)C1=O)=C\c1ccccc1` [epalrestat, reference compound], the “Inhibition of SCoR2 / potency at SCoR2 (in words)” value on SCoR2 (AKR1A1) is listed as “inhibit”.
